Assay outcomes as filed in PubChem.
AHR activator: AHR activators, primary screen, cell-based, luminescence, luciferase reporter, human; AHR-responsive luciferase reporter cells; activation, % at 5 µM; actives 2.5% (n = 320,000); in the data active = activation above about 47%
STAT3 act-1: IL-6 driven STAT3 reporter potentiators, primary screen, U3A cells, luciferase, luminescence, MLSCN library; IL-6 STAT3-luciferase reporter; 100% = signal with IL-6 EC80 alone; activation (% of control), % at 5.6 µM; actives 0.91% (n = 190,000);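 active = activation above the screen-wide mean of compound activation plus 3 SD, cut at about 130% in these data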
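system = STAT3-luciferase reporter U3A cells | reagent = IL-6 stimulus at 33 ng/mL final | timing = 1 h compound pre-exposure, 6 h IL-6 stimulation, 37 °C | measured by = luminescence | evaluation = % activation versus median of IL-6-stimulated wells | control set = IL-6-only wells as 100% reference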
thrombin 1536: human alpha-thrombin inhibitors, primary screen, counter-screen for coagulation protease inhibitor project, biochemical, 1536-well, fluorogenic AMC substrate. actives 0.26% (n = 220,000). Boc-VPR-AMC fluorogenic substrate cleavage. inhibition, % at 5 µM. AID 1046, 2008. Prothrombin (Homo sapiens), P00734;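 active = inhibition at or above 40%; inactive = inhibition below 40%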
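Test system: human alpha-thrombin; medium: pH 7.5 Tris-saline with Tween 20; times: reaction at room temperature; signal: AMC fluorescence at 355 nm excitation and 460 nm emission; also added: Boc-VPR-AMC substrate, 15 µM final; dosing: one concentration per compound, 5 µM, with 0.2% DMSO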
FXIIa inh: human FXIIa protease inhibitors, primary screen, biochemical, 1536-well. Coagulation factor XII (Homo sapiens), P00748. purified FXIIa, Boc-QGR-AMC fluorogenic substrate, 2 h. inhibition, % at 5 µM. actives 0.3% (n = 220,000). AID 800, 2007; in the data active = inhibition above about 40%
KLK5 inh: human KLK5 protease inhibitors, primary screen, biochemical, 1536-well; Kallikrein-5 (Homo sapiens), Q9Y337; recombinant hK5, fluorogenic AMC substrate cleavage; inhibition, % at 5 µM; actives 0.59% (n = 210,000); AID 873, 2007;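 active = inhibition of 40% or more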
FXIa inh: human FXIa protease inhibitors, primary screen, biochemical, 1536-well. AID 798, 2007. Coagulation factor XI (Homo sapiens), P03951. purified FXIa, Boc-Glu-Ala-Arg-AMC fluorogenic substrate. actives 0.14% (n = 220,000). inhibition, % at 5 µM;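 active = inhibition of at least 40%; inactive = inhibition below 40%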;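 note: fluorescence of freed AMC excited at 355 nm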
Target sequence (P03951 19-387 limits assumed): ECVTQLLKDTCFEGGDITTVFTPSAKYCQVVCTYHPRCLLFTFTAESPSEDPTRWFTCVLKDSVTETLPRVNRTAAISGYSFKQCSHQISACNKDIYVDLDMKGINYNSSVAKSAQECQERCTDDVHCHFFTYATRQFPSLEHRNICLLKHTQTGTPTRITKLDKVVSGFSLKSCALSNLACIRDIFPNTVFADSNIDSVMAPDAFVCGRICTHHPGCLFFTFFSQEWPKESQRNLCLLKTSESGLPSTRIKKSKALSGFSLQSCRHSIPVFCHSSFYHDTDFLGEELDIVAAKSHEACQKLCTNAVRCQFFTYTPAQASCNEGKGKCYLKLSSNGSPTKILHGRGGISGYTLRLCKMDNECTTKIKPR
Target sequence (P03951 388-625 limits assumed): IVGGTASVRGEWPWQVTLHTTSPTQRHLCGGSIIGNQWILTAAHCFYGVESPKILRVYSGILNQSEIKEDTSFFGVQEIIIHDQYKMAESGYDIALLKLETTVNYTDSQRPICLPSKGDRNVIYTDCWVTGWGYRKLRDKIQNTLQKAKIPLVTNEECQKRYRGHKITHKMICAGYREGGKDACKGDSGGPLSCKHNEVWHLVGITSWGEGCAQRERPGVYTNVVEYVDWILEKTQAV
STAT3 act-2: STAT3 reporter potentiators, retest of hits, confirmation, U3A cells, luciferase, luminescence. IL-6 potentiation; U3A cells lack STAT1; 100 means same as IL-6 alone. AID 1267, 2008. actives 64% (n = 1,200). shares compounds with STAT3 act-1. potentiation (% of control), % at 5.7 µM;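 active = percent activation of the STAT3 luciferase reporter above a set limit taken from the earlier primary screen, cut at about 130% in these data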
NFkB act STAT3ct: NF-kB reporter activators in human cells, counter-screen for STAT3 activator project. activation (% of control), % at 5.7 µM. shares compounds with STAT3 act-1. AID 1309, 2008. NF-kappaB reporter activation. actives 11% (n = 1,200); in the data active = activation above about 120%;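 note: reporter induced by TNF-alpha stimulation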
STAT1 act STAT3c: STAT1 reporter activators, IFN-gamma induced, counter-screen for STAT3 activator project, cell-based, NIH 3T3, luciferase luminescence | shares compounds with STAT3 act-1 | NIH 3T3 STAT1-luciferase reporter | activation (% of control), % at 5.7 µM | actives 13% (n = 1,200);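 active = activation above the solvent-only control well mean plus 3 SD, set per screening run, cut at about 120% in these data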
Large screens that a line does not name were inactive (follow-up assays come after a bar, where shown); ! = not confirmed by another sample. An excerpt weighted towards active compounds, which were near 3.5% of everything screened.

CCC1=Nc2cc(C(=O)NCCN3CCOCC3)ccc2Sc2ccc(C)cc21	none (no result: STAT3 act-1, thrombin 1536, FXIIa inh, KLK5 inh, FXIa inh)
Cc1ccc(-c2nc(N/N=C/c3cccc([N+](=O)[O-])c3)c3ccccc3n2)cc1	none
Cc1cccc2c(N)c3c(nc12)CCCC3 (tested in a mixture with another compound)	none (no result: AHR activator)
COc1cc(NS(=O)(=O)c2ccc(N/C=C(\C=O)c3nc4ccccc4o3)cc2)nc(OC)n1	STAT3 act-1 147 | STAT3 act-2 136 | NFkB act STAT3ct inactive | STAT1 act STAT3c inactive
COCc1ccc(C(=O)NC2CCCc3c2cnn3-c2ccc(C)c(C)c2)o1 (stereo unspecified)	none (no result: STAT3 act-1, thrombin 1536, FXIIa inh, KLK5 inh, FXIa inh)
Cc1n[nH]c(=O)c2c(NC(=O)CSc3nncs3)oc(C)c12	none (no result: STAT3 act-1, thrombin 1536, FXIIa inh, KLK5 inh, FXIa inh)
CCC(=O)N1CCN(c2ccccc2NC(=O)COc2ccccc2Cl)CC1	AHR activator 68, STAT3 act-1 156 | STAT3 act-2 143 | NFkB act STAT3ct inactive | STAT1 act STAT3c inactive
CN(Cc1ccc(F)cc1)S(=O)(=O)c1nnc(NC(=O)c2ccccc2Br)s1	none (no result: STAT3 act-1, thrombin 1536, FXIIa inh, KLK5 inh, FXIa inh)
Cc1ccc(C(=O)c2cc([N+](=O)[O-])ccc2N2CCCCC2)c(C)c1	STAT3 act-1 137 | STAT3 act-2 inactive | NFkB act STAT3ct 152 | STAT1 act STAT3c inactive
Cc1nc2ccccc2c2oc(C(=O)NCCN3CCN(C)CC3)cc12	none
CN(C)c1nc(OCCNC(=O)COc2ccc(Cl)cc2Cl)nc(N(C)C)n1	STAT3 act-1 146 | STAT3 act-2 inactive | NFkB act STAT3ct inactive | STAT1 act STAT3c inactive
O=C1C2CC=C(Cl)CC2C(=O)N1CCc1c[nH]c2ccccc12 (stereo unspecified)	STAT3 act-1 141 | STAT3 act-2 149 | NFkB act STAT3ct inactive | STAT1 act STAT3c inactive
COc1ccc(C(=O)c2cc([N+](=O)[O-])ccc2N2CCOCC2)cc1	STAT3 act-1 163 | STAT3 act-2 inactive | NFkB act STAT3ct 172 | STAT1 act STAT3c 141
O=C(COC(=O)c1ccc[nH]c1=O)NC1CCCCC1	none (no result: STAT3 act-1)
COc1ccc(S(=O)(=O)N2Cc3ccccc3CC2C(=O)Nc2nccs2)cc1 (stereo unspecified)	STAT3 act-1 140 | STAT3 act-2 inactive | NFkB act STAT3ct inactive | STAT1 act STAT3c inactive
Cc1ccc(NC(=O)COc2ccccc2C(N)=O)cc1S(=O)(=O)N1CCCCCC1	none (no result: STAT3 act-1, thrombin 1536, FXIIa inh, KLK5 inh, FXIa inh)
Cc1ccc(NC(=O)c2cc(N3CCOCC3)nc3ccccc23)cc1	AHR activator 58, STAT3 act-1 153 | STAT3 act-2 146 | NFkB act STAT3ct inactive | STAT1 act STAT3c inactive
Cc1nonc1CC(=O)N1CCc2c([nH]c3ccccc23)C1c1ccccc1F (stereo unspecified)	STAT3 act-1 149 | STAT3 act-2 143 | NFkB act STAT3ct inactive | STAT1 act STAT3c inactive
O=C(NC(=S)Nc1ccccc1N1CCCC1)c1ccc(F)cc1	AHR activator 71, STAT3 act-1 145 | STAT3 act-2 149 | NFkB act STAT3ct inactive | STAT1 act STAT3c inactive
CCC(=O)NCCSc1c[nH]c2ccccc12	STAT3 act-1 144.9 | STAT3 act-2 141.0 | NFkB act STAT3ct inactive | STAT1 act STAT3c inactive
COc1ccc(OC)c(Nc2ncnc3ccc(Br)cc23)c1	none (no result: STAT3 act-1, thrombin 1536, FXIIa inh, KLK5 inh, FXIa inh)
CCn1nc(C(=O)NNC(=O)c2cc(Cl)ccc2OC)c2ccccc2c1=O	none (no result: STAT3 act-1, thrombin 1536, FXIIa inh, KLK5 inh, FXIa inh)
O=C(Cc1cnc2ncnn2c1)N1CCc2c([nH]c3ccccc23)C1c1ccccc1F (stereo unspecified)	STAT3 act-1 144 | STAT3 act-2 140 | NFkB act STAT3ct inactive | STAT1 act STAT3c inactive
COc1ccc(OCC(=O)NCCCCCCNC(=O)COc2ccc(OC)cc2)cc1	none (no result: STAT3 act-1, thrombin 1536, FXIIa inh, KLK5 inh, FXIa inh)
O=C(c1cccc(F)c1)N1CCc2ccccc21	STAT3 act-1 145 | STAT3 act-2 inactive | NFkB act STAT3ct inactive | STAT1 act STAT3c inactive
N#Cc1cc2c(nc1Cl)CCC2	none (no result: STAT3 act-1)
OC1(c2ccccc2)c2ccccc2-c2ncccc21 (stereo unspecified)	STAT3 act-1 137 | STAT3 act-2 134 | NFkB act STAT3ct inactive | STAT1 act STAT3c inactive
Cc1ccc(C)n1NC(=O)c1ccccc1O	STAT3 act-1 153.2 | STAT3 act-2 151.4 | NFkB act STAT3ct inactive | STAT1 act STAT3c inactive
CC(Sc1c[nH]c2ccccc12)C(=O)O (stereo unspecified)	STAT3 act-1 147.1 | STAT3 act-2 inactive | NFkB act STAT3ct inactive | STAT1 act STAT3c inactive
CCCN(c1ccc(C(C)C)cc1)S(=O)(=O)c1c(C)noc1C	none
O=C(O)COc1ccc(C(NC(=O)c2c(F)cccc2F)NC(=O)c2c(F)cccc2F)cc1	none (no result: STAT3 act-1, thrombin 1536, FXIIa inh, KLK5 inh, FXIa inh)
CCCN1C(=O)c2ccc(C(=O)Nc3cc(C)ccc3O)cc2C1=O	none (no result: STAT3 act-1, thrombin 1536, FXIIa inh, KLK5 inh, FXIa inh)
Cn1c(=O)c2c(nc(N3CCCC3)n2CC(O)CO)n(C)c1=O (stereo unspecified)	STAT3 act-1 141.3 | STAT3 act-2 inactive | NFkB act STAT3ct inactive | STAT1 act STAT3c inactive
COc1ccccc1CC(=O)Nc1cc(Cl)ccc1O	none
CCc1ccccc1NC(=O)CCCSc1nc2ccccc2s1	none
O=C(CNC(=O)c1cc(Cl)cc([N+](=O)[O-])c1)NC1CC1	none (no result: STAT3 act-1, thrombin 1536, FXIIa inh, KLK5 inh, FXIa inh)
COc1cc(-c2nc3ccccc3s2)ccc1O	AHR activator 48, STAT3 act-1 141 | STAT3 act-2 135 | NFkB act STAT3ct inactive | STAT1 act STAT3c 121
CCOc1ccc(C/C(O)=C2\C(=O)CC(C)(C)CC2=NCC(=O)O)cc1OCC	none
O=S(=O)(CCc1nc2ccccc2s1)c1ccc2ccccc2c1	none
Cc1ccccc1-c1cc(-c2ccccc2O)on1	AHR activator 73.3, STAT3 act-1 167.7 | STAT3 act-2 184.0 | NFkB act STAT3ct inactive | STAT1 act STAT3c inactive
CCC1=Nc2cc(C(=O)NCc3ccco3)ccc2Sc2ccc(C)cc21	STAT3 act-1 145 | STAT3 act-2 inactive | NFkB act STAT3ct 154 | STAT1 act STAT3c inactive
Nc1nc(-c2ccc(Cl)cc2)nn1C(=O)c1cccs1	STAT3 act-1 146 | STAT3 act-2 145 | NFkB act STAT3ct inactive | STAT1 act STAT3c inactive
